# Compound activity: PubChem BioAssay, several laboratories
# Tb MetRS inh – T. brucei MetRS inhibitors, primary screen, biochemical, luminescence; methionyl-tRNA synthetase (Trypanosoma brucei brucei); purified T. brucei MetRS, ATP depletion, Kinase-Glo luminescence; inhibition, % at 11.9 µM; 0.4% of 360,000 active; AID 624268, 2012;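 active means inhibition above a per-plate cutoff of the control wells' mean inhibition plus 3 SD, cut at about 5.5% in these data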;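 further: 0% = DMSO wells median and 100% = median of wells with control inhibitor compound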
#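 Measured by: Kinase-Glo luciferase luminescence reporting remaining unconsumed ATP. Material: purified T. brucei MetRS enzyme. Doses: 11.9 µM compound single dose, 0.9% DMSO. Medium: HEPES buffer containing pyrophosphatase, BSA, spermine, DTT. Times: 15 min preincubation, 2 h reaction, all 25 °C. Reagent: methionine, ATP and bulk E. coli tRNA.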
# MsrA inh – bovine MsrA enzyme inhibitors, primary screen, biochemical, absorbance, HTS; Methionine sulfoxide reductase A (Bos taurus); purified bovine MsrA, absorbance read-out; inhibition, % at 15.5 µM; 0.75% of 360,000 active; AID 651718, 2012; in the data active means inhibition above about 4.5%;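 further: 0% = vehicle wells with enzyme and 100% = reference inhibitor wells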
# bovine MsrA act – bovine MsrA enzyme activators, primary screen, biochemical, absorbance, HTS | activation, % at 10.6 µM | purified bovine MsrA, absorbance read-out | 0.3% of 360,000 active | AID 602163, 2012 | Methionine sulfoxide reductase A (Bos taurus); in the data active means activation above about 7.5%;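 further: 0% = vehicle and 100% = reference activator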
# AI-2 QS modul – Vibrio harveyi AI-2 quorum sensing modulators, primary screen, JMH597 strain, luminescence/OD600 ratio; Vibrio harveyi JMH597 AI-2 luminescence/OD600 ratio, 9 h; hits give low values; strain lacks LuxN and CqsS sensors; 0 = neutral-control median; activity change, % at 7.5 µM; 0.4% of 300,000 active; AID 2094, 2009; in the data active means activity change below about -75%, passing the limit was not always enough;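 further: luminescence divided by OD600 gain over 9 h not by final OD600 alone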
# m5-HT2A agonist – mouse Htr2a agonists via beta-arrestin recruitment, primary screen, cell-based, luminescence; CHO-K1 mHTR2A beta-arrestin complementation; percent of 30 µM serotonin response; 0.66% of 360,000 active; activation, % at 7.6 µM;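 active means activation above a run cutoff, the mean activation of all tested compounds plus 3 SD, cut at about 14% in these data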;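 further: 0% = plate median of compound wells and 100% = 30 µM serotonin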
# AHR act – AHR activators, primary screen, cell-based, luminescence, luciferase reporter, human | Aryl hydrocarbon receptor (Homo sapiens), P35869 | 2.5% of 320,000 active | AHR-responsive luciferase reporter cells | activation, % at 5 µM; in the data active means activation above about 47%;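 further: 0% = vehicle wells and 100% = reference agonist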
# AHR act cf – AHR activators, confirmation, cell-based, luminescence, luciferase reporter, human | human cells, AHR-responsive luciferase reporter | 87% of 2,300 active | activation, % at 9 µM | AID 2845, 2010 | shares compounds with AHR act; in the data active means activation above about 49%;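 further: HepG2 hepatoma cells carrying a DRE-driven firefly luciferase reporter; 0% = vehicle wells and 100% = reference agonist wells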
# PXR counter – human PXR activators, counter-screen for AHR activator project, cell-based, luciferase luminescence; shares compounds with AHR act; cell-based PXR reporter; activation, % at 11.6 µM; 88% of 2,300 active; AID 434939, 2010; in the data active means activation above about 11%;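 further: human hepatoma DPX-2 cells expressing full-length human PXR; 0% = DMSO and 100% = reference agonist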
# Starred values were filed as active, the others as inactive; / = no result given. Rows were chosen to be rich in hits. Some 4.4% of all compounds tested hit in one or more screens of this group.
SMILES,Tb MetRS inh,MsrA inh,bovine MsrA act,AI-2 QS modul,m5-HT2A agonist,AHR act,AHR act cf,PXR counter
COc1cc(NC(=O)NNC(=O)c2cc3occc3n2C)cc(OC)c1OC,1,1,-2,-10,2,1,/,/
O=C(CN1CCN(c2ccccc2O)CC1)Nc1ccccc1C(=O)NCCc1ccccc1,0,0,-2,/,-2,91*,93*,85*
CC(=O)N/N=C/c1cc(C(C)(C)C)cc(/C=N/NC(C)=O)c1O,1,2,-3,15,-8,82*,83*,22*
COc1cccc(Nc2nc(C)cc(C)c2C#N)c1,0,2,-1,/,4,79*,63*,31*
COc1ccc(/C=C/c2cc(C(=O)O)c3ccccc3n2)cc1,1,2,-2,36,-1,-4,/,/
O=C1Nc2ccccc2C1c1ncc(C(F)(F)F)cc1Cl (stereo not drawn),-1,2,-2,18,1,90*,30,21*
O=C(COC(=O)Cc1ccccc1F)Nc1ccc(SC(F)F)cc1,1,0,0,-20,-2,1,/,/
Cc1ccc(/C=N/n2c(C)cc(C)c(C#N)c2=O)cc1,0,2,2,20,-2,-3,/,/
Cc1ccc(Nc2ccc(-n3ccnc3)nn2)cc1C,0,1,1,2,-6,91*,48*,-1
CCC(=O)Nc1ccc(NC(=O)c2oc3ccccc3c2C)cc1,-1,1,-8,6,5,6,/,/
CC(=O)c1cc(F)ccc1OCC(=O)Nc1ccc2c(c1)OCO2,0,0,-3,/,-10,94*,105*,29*
Fc1cccc2sc(Nc3nnc(-c4ccco4)o3)nc12,1,4,-3,19,-5,151*,121*,40*
Cc1ccc(-c2nc(Nc3ccccc3)n[nH]2)cc1,-1,-1,-9,/,0,122*,111*,8
Nc1cc(=O)[nH]c(=O)n1CCCc1ccccc1,0,-1,-1,29,1,-2,/,/
Cc1cc(C)c(C(=O)COC(=O)C2CCN(c3ccc(C(F)(F)F)cn3)CC2)c(C)c1,0,1,3,/,-7,1,/,/
O=C(N/N=C\c1ccc(Oc2ccccc2)cc1)c1csnn1,0,2,0,29,-6,12,/,/
Cc1[nH]c2ccc(Br)cc2c(=S)c1C/C=C/Cl,2,2,-7,6,5,6,/,/
C=CCn1c(=N)n(CC(=O)c2ccccc2)c2ccccc21,0,0,0,20,-6,102*,88*,47*
CN(C)C=Nc1ccc2nn(-c3ccccc3)nc2c1,0,0,-4,20,-3,109*,117*,17*
CCn1ncc(Br)c1C(=O)Nc1ccc(OC(F)(F)F)cc1,-1,-1,-2,25,2,96*,91*,20*
C=CCn1c(NC(=O)c2ccccc2)nc2ccccc21,0,1,-2,28,2,87*,126*,33*
COCC(=O)N1CCc2ccc(NC(=O)c3ccc(C(F)(F)F)cc3)cc2C1,-1,-1,-2,19,-4,103*,73*,/
